What was measured:
[1] = folding enthalpy; higher = less favourable; fluorescence melt of hairpins on a sequencing array, two-state fit; settings: sodium 0.088 M
How it was run: (§1)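 Cy3 signals were normalised both to pre-quench Cy3 and to control constructs. They came from library hairpins carrying annealed Cy3 and quencher oligos on a sequenced MiSeq flow cell, imaged in 50 mM Na-HEPES pH 8.0, 25 mM NaCl, in 2.5 °C steps up to 60 °C. Bootstrapped two-state fits gave melting temperature and folding enthalpy, and four replicates were combined by inverse variance. Fitted temperatures were then raised by 9.35 °C to match UV melts.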

[2] = melting temperature; fluorescence melt of hairpins on a sequencing array, two-state fit, raised by 9.35 °C to match UV melts; settings: sodium 0.088 M
How it was run: as §1

Sequence | folding enthalpy [1] [kcal/mol] | Tm [2] [°C]
GCTGGGAAACCAGC (((((....))))) | -29.9 | 65.4
GCTGGGACGAAAGTCAGC (((..(((....)))))) | -19.3 | 46.3
GCTGGGCGAAAGCACTGC ((.(.((....)).).)) | -29.4 | 61.3
GCTGGGCGAAAGCCCCGC ((.((((....)))).)) | -16.1 | 58.5
GCTGGGCGAAAGCCTGGC ((..(((....)))..)) | -24.5 | 60.9
GCTGGGCGAAAGCGAAGC (((..((....))..))) | -20 | 47.5
GCTGGGCGAAAGCTGAGC (((..((....))..))) | -21 | 49.3
GCTGGGGAAACCCAGC ((((((....)))))) | -37.5 | 69.3
GCTGGTCGAAAGACTAGC (((.(((....))).))) | -43.2 | 57.6
GCTGGTGGAAACACCGGC ((.((((....)))).)) | -36.1 | 62.6
GCTGGTGGAAACGCTAGC (((.(.(....).).))) | -26.8 | 41.2
GCTGTAGCGAAAGCTAGC (((..(((....)))))) | -14 | 46.4
GCTGTAGGAAACTGCAGC ((((.((....)).)))) | -43.3 | 52.6
GCTGTAGGAAACTGTAGC (((..((....))..))) | -11.7 | 29.2
GCTGTATCGAAAGATAGC (((..(((....)))))) | -18.4 | 33.7
GCTGTCGAAAGACAAAGC ((((((....)))..))) | -23.9 | 48.9
GCTGTCGAAAGACCAAGC ((((((....)))..))) | -19.5 | 38.9
GCTGTCGAAAGACGAAGC ((((((....)))..))) | -18.4 | 44.3
GCTGTCGGAAACGACGGC ((.((((....)))).)) | -34.2 | 64
GCTGTCGGAAACGATGGC ((..(((....)))..)) | -33.5 | 47.8
GCTGTCGGAAACGGCAGC ((((.((....)).)))) | -47.7 | 63
GCTGTGCGAAAGCACTGC ((.((((....)))).)) | -24.1 | 68.1
GCTGTGCGAAAGCCAAGC (((..((....))..))) | -19.2 | 46.2

Sequence | folding enthalpy [1] [kcal/mol] | Tm [2] [°C]
GCTGTGCGAAAGCCTAGC (((..((....))..))) | -18.2 | 44.3
GCTGTGGGAAACCACGGC ((.((((....)))).)) | -36.2 | 58.8
GCTGTGGGAAACTACGGC ((.((.(....).)).)) | -31.6 | 42.6
GCTGTGTCGAAAGACAGC (((..(((....)))))) | -17.3 | 48.9
GCTGTTGGAAACAGCAGC ((((.((....)).)))) | -12.4 | 63
GCTGTTGGAAACGACAGC (((((.(....).))))) | -40.7 | 54.7
GCTTAACCGAAAGGTAGC (((..(((....)))))) | -19 | 42.2
GCTTAAGAAATTAAGC ((((((....)))))) | -26.4 | 43.5
GCTTACGAAAGTAAAAGC ((((((....)))..))) | -27.5 | 41.7
GCTTACGAAAGTAAGC ((((((....)))))) | -31.8 | 68.9
GCTTACGAAAGTAGCAGC ((((((....)))..))) | -18.4 | 38.1
GCTTACGAAAGTAGGAGC ((((((....)))..))) | -25.3 | 35
GCTTACGCGAAAGCGAGC (((..(((....)))))) | -12.7 | 43
GCTTACGGAAACGTAAAC (.(((((....))))).) | -17.9 | 33.3
GCTTACGGAAACGTGAGC (((.(((....))).))) | -43.4 | 52.6
GCTTACTCGAAAGAGAGC (((..(((....)))))) | -14.5 | 30.1
GCTTAGCGAAAGCATAGC (((..((....))..))) | -16.8 | 45.7
GCTTAGCGAAAGCCCAGC (((..((....))..))) | -11.5 | 33.4
GCTTAGCGAAAGCCGAGC (((..((....))..))) | -15.8 | 42
GCTTAGCGAAAGCGTAGC (((..((....))..))) | -28.9 | 61.3
GCTTAGCGAAAGCTACGC ((.((((....)))).)) | -22.4 | 51.9
GCTTAGCGAAAGCTAGGC ((.((((....)))).)) | -28.3 | 60.4
GCTTAGCGAAAGCTCTGC ((..(((....)))..)) | -16.4 | 37.8

Sequence | folding enthalpy [1] [kcal/mol] | Tm [2] [°C]
GCTTAGCGAAAGCTTTGC ((..(((....)))..)) | -14.8 | 44.3
GCTTATACGAAAGTAAGC (((..(((....)))))) | -21.5 | 37.4
GCTTATGGAAACATAAGC (((((((....))))))) | -40.6 | 56
GCTTCAGGAAACTGAAAC (.(((((....))))).) | -15 | 31.5
GCTTCCCGAAAGGGAGC (((.(((....)))))) | -22.3 | 57.1
GCTTCCGAAAGGACAGC ((((((....))).))) | -24.4 | 47.8
GCTTCCGAAAGGATAGC ((((((....))).))) | -24.9 | 48.7
GCTTCCGGAAACGAAAGC ((((.((....)).)))) | -29.7 | 43
GCTTCGCGAAAGCAGAGC (((..((....))..))) | -18.2 | 48.3
GCTTCGCGAAAGCGGGGC ((..(((....)))..)) | -18.5 | 57.9
GCTTCGCGAAAGCGTCGC ((..(((....)))..)) | -15.6 | 41.4
GCTTCGCGAAAGCGTTGC ((..(((....)))..)) | -20.3 | 47.2
GCTTCGCGAAAGCTATGC ((.(.((....)).).)) | -13.4 | 43.5
GCTTCGGGAAACCAAAGC ((((.((....)).)))) | -28.7 | 41.1
GCTTCGGGAAACCGAGGC ((.((((....)))).)) | -42.3 | 53.5
GCTTCGTCGAAAGACAGC (((..(((....)))))) | -11.5 | 34.5
GCTTCTGAAAAGAAGC ((((((....)))))) | -31.9 | 60
GCTTCTGGAAACAGAAAC (.(((((....))))).) | -17.7 | 32.2
GCTTGAACGAAAGTTAGC (((..(((....)))))) | -13.7 | 36.1
GCTTGCACGAAAGTGAGC (((..(((....)))))) | -17.3 | 44.4
GCTTGCGAAAGCAACAGC ((((((....)))..))) | -11.4 | 44.4
GCTTGCGAAAGCACAAGC ((((((....)))..))) | -16.1 | 45.3
GCTTGCGAAAGCACTAGC ((((((....)))..))) | -12.7 | 33.8

Sequence | folding enthalpy [1] [kcal/mol] | Tm [2] [°C]
GCTTGCGAAAGCAGTAGC ((((((....)))..))) | -17.8 | 45.7
GCTTGCGAAAGCATAGC ((((((....))).))) | -18.9 | 55.3
GCTTGCGAAAGCATGAGC ((((((....)))..))) | -22.9 | 52.6
GCTTGCTCGAAAGAGAGC (((..(((....)))))) | -21.3 | 49.1
GCTTGGACGAAAGTCAGC (((..(((....)))))) | -16.7 | 42.1
GCTTGGCGAAAGCAAGGC ((.(.((....)).).)) | -14.9 | 45.6
GCTTGGCGAAAGCCATGC ((.((((....)))).)) | -27.2 | 65.4
GCTTGGCGAAAGCCCTGC ((..(((....)))..)) | -13.6 | 40.2
GCTTGGCGAAAGCCGTGC ((..(((....)))..)) | -15.3 | 53.4
GCTTGGCGAAAGCGCAGC (((..((....))..))) | -12.8 | 43.5
GCTTGGCGAAAGCTGAGC (((..((....))..))) | -22.3 | 56.2
GCTTGGGAAACCAAGC ((((((....)))))) | -35.7 | 62.7
GCTTGGGGAAACCTAGGC ((.(.((....)).).)) | -23.5 | 32.3
GCTTGGGGAAACTCAGGC ((.((.(....).)).)) | -18.2 | 36.6
GCTTGTACGAAAGTAAGC (((..(((....)))))) | -24.9 | 37.7
GCTTGTCCGAAAGGAAGC (((..(((....)))))) | -17.7 | 36.1
GCTTGTCGAAAGACCAGC (((.(((....))).))) | -26.7 | 47.9
GCTTGTGGAAACACAAAC (.(((((....))))).) | -13.8 | 36.3
GCTTTACGAAAGTACAGC (((.(((....))).))) | -28.6 | 44.8
GCTTTACGAAAGTATAGC (((.(((....))).))) | -34.1 | 47
GCTTTAGGAAACTGAAGC ((((.((....)).)))) | -30.1 | 42.4
GCTTTCACGAAAGTGAGC (((..(((....)))))) | -11.2 | 33.8

Reference: the array DNA melting data of Ke et al. (doi:10.1101/2024.01.08.574731)
